From ChEMBL document CHEMBL2062410, “Synthesis, characterization and pharmacological study of 4,5-dihydropyrazolines carrying pyrimidine moiety” (2012)

How the values were obtained:
Format in all cases: functional
[1] = Free radical scavenging activity assessed as inhibition of DPPH radical generation at 100 ug
Method in brief: (§1)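 Brand-Williams method: 1 mL sample at […] per mL mixed with 2 mL of 0.2 mM methanolic DPPH. Stood 30 min at room temperature, then absorbance read at 517 nm. % scavenging calculated relative to 0.2 mM DPPH control without sample.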

[2] = Free radical scavenging activity assessed as inhibition of nitric oxide generation at 100 ug
[3] = Free radical scavenging activity assessed as inhibition of superoxide anion generation at 100 ug
[4] = Free radical scavenging activity assessed as inhibition of hydroxyl radical generation at 100 ug by Fenton reaction method
[5] = Free radical scavenging activity assessed as inhibition of DPPH radical generation at 25 ug; method in brief: as §1
[6] = Free radical scavenging activity assessed as inhibition of DPPH radical generation at 50 ug; method in brief: as §1
Rattus norvegicus [7] = assay: Antiinflammatory activity in Wistar albino rat assessed as inhibition of carrageenan-induced paw edema dosed at 20 mg/kg in plantar region of paw administered 30 mins before carrageenan challenge measured 1 hr post carrageenan-induced inflammation
Method in brief: (§2)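 Wistar albino rats of either sex, 180–250 g, fasted 12 h before and during testing. Test compounds at 20 mg/kg given 30 min before carrageenan (0.1 mL of 1% w/v) injected into the plantar paw; diclofenac 20 mg/kg as reference. Paw volume by plethysmography at 30–180 min. % inhibition = (1 − Vt/Vc) × 100 against control edema; mean ± SEM, n = 6.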

Mus musculus [8] = assay: Analgesic activity in Swiss albino mouse assessed as increase in reaction time at 10 mg/kg, ip measured 90 mins post dose by tail immersion method; details: route intraperitoneal
Method in brief: (§3)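 Tail immersion in Swiss albino mice, 6 per group, heat as pain source. Tail tip dipped in a thermostatic bath held at 55 °C. Basal reaction time noted before treatment. Test compounds at 10 mg/kg i.p., with pentazocine as reference. Reaction time read at 30, 60 and 90 min, given as mean ± SEM with % increase over basal.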

Mus musculus [9] = assay: Analgesic activity in Swiss albino mouse assessed as increase in reaction time at 10 mg/kg, ip measured 60 mins post dose by tail immersion method; details: route intraperitoneal; method in brief: as §3
Mus musculus [10] = assay: Analgesic activity in Swiss albino mouse assessed as increase in reaction time at 10 mg/kg, ip measured 30 mins post dose by tail immersion method; details: route intraperitoneal; method in brief: as §3
Rattus norvegicus [11] = assay: Antiinflammatory activity in Wistar albino rat assessed as inhibition of carrageenan-induced paw edema dosed at 20 mg/kg in plantar region of paw administered 30 mins before carrageenan challenge measured 0.5 hrs post carrageenan-induced inflammation; method in brief: as §2
Rattus norvegicus [12] = assay: Antiinflammatory activity in Wistar albino rat assessed as inhibition of carrageenan-induced paw edema dosed at 20 mg/kg in plantar region of paw administered 30 mins before carrageenan challenge measured 2.5 hrs post carrageenan-induced inflammation; method in brief: as §2
Rattus norvegicus [13] = assay: Antiinflammatory activity in Wistar albino rat assessed as inhibition of carrageenan-induced paw edema dosed at 20 mg/kg in plantar region of paw administered 30 mins before carrageenan challenge measured 3 hrs post carrageenan-induced inflammation; method in brief: as §2
Rattus norvegicus [14] = assay: Antiinflammatory activity in Wistar albino rat assessed as inhibition of carrageenan-induced paw edema dosed at 20 mg/kg in plantar region of paw administered 30 mins before carrageenan challenge measured 1.5 hrs post carrageenan-induced inflammation; method in brief: as §2
Rattus norvegicus [15] = assay: Antiinflammatory activity in Wistar albino rat assessed as inhibition of carrageenan-induced paw edema dosed at 20 mg/kg in plantar region of paw administered 30 mins before carrageenan challenge measured 2 hrs post carrageenan-induced inflammation; method in brief: as §2

Compound | inhibition [1] [%] | inhibition [2] [%] | inhibition [3] [%] | inhibition [4] [%] | inhibition [5] [%] | inhibition [6] [%] | inhibition in vivo at 20 mg/kg (Rattus norvegicus [7]) [%] | Activity (Mus musculus [8]) [%] | Activity (Mus musculus [9]) [%] | Activity (Mus musculus [10]) [%] | inhibition in vivo at 20 mg/kg (Rattus norvegicus [11]) [%] | inhibition in vivo at 20 mg/kg (Rattus norvegicus [12]) [%] | inhibition in vivo at 20 mg/kg (Rattus norvegicus [13]) [%] | inhibition in vivo at 20 mg/kg (Rattus norvegicus [14]) [%] | inhibition in vivo at 20 mg/kg (Rattus norvegicus [15]) [%]
Brc1ccc(C2=NN(c3ncc(Br)cn3)[C@@H](c3ccc(Br)cc3)C2)cc1 | 78.2 | 23.8 | 52.5 | 71.4 | 51.5 | 69.7 | – | – | – | – | – | – | – | – | –
Clc1ccc(C2=NN(c3ncc(Br)cn3)[C@@H](c3ccccc3)C2)cc1 | 90.5 | 39.1 | 42.6 | 82.6 | 62.7 | 76.5 | 71 | 84.65 | 70.79 | 37.62 | 60 | 70 | 75 | 71 | 73
Brc1ccc([C@H]2CC(c3ccccc3)=NN2c2ncc(Br)cn2)cc1 | 93.4 | 47.6 | 62.1 | 86.8 | 65.4 | 79.6 | 68 | 59.39 | 62.01 | 25.76 | 64 | 78 | 76 | 74 | 74
CC(C)=CCN1CC[C@@]2(C)c3cc(O)ccc3C[C@@H]1[C@@H]2C (relative stereo) | – | – | – | – | – | – | – | 67.28 | 45.79 | 25.7 | – | – | – | – | –
O=C(O)Cc1ccccc1Nc1c(Cl)cccc1Cl [DICLOFENAC] | – | – | – | – | – | – | 69 | – | – | – | 61 | 71 | 80 | 67 | 78
Clc1ccc([C@H]2CC(c3ccc(Br)cc3)=NN2c2ncc(Br)cn2)cc1 | 78.9 | 40.2 | 38.9 | 66.3 | 56.8 | 68.2 | – | – | – | – | – | – | – | – | –
Clc1ccc(C2=NN(c3ncc(Br)cn3)[C@@H](c3ccc(Br)cc3)C2)cc1 | 78.5 | 38.1 | 24.6 | 70.6 | 52.2 | 67.3 | – | – | – | – | – | – | – | – | –
Cc1cc(C(C)(C)C)c(O)c(C(C)(C)C)c1 | 93.2 | 43.2 | 64 | 87 | 65.9 | 79.4 | – | – | – | – | – | – | – | – | –
COc1ccc([C@H]2CC(c3ccc(Cl)cc3)=NN2c2ncc(Br)cn2)cc1 | 89.8 | 46.2 | 58.7 | 81.6 | 68.5 | 79.4 | 62 | 71.96 | 39.25 | 28.97 | 58 | 69 | 73 | 64 | 70
Clc1ccc([C@H]2CC(c3ccccc3)=NN2c2ncc(Br)cn2)cc1 | 93.5 | 43.3 | 60 | 87.9 | 60.1 | 78.1 | 70 | 78.31 | 72.16 | 29.71 | 61 | 72 | 78 | 71 | 76
Cc1ccc([C@H]2CC(c3ccccc3)=NN2c2ncc(Br)cn2)cc1 | 94.1 | 56.1 | 59.1 | 89.1 | 67.5 | 79.2 | 68 | 65.63 | 73.66 | 16.51 | 63 | 72 | 79 | 71 | 69
Cc1ccc([C@H]2CC(c3ccc(Br)cc3)=NN2c2ncc(Br)cn2)cc1 | 69.3 | 33.7 | 50.2 | 71.5 | 55.3 | 66.3 | – | – | – | – | – | – | – | – | –
Cc1ccc([C@H]2CC(c3ccc(Cl)cc3)=NN2c2ncc(Br)cn2)cc1 | 80 | 38.1 | 43.8 | 63.2 | 54.4 | 71.8 | – | – | – | – | – | – | – | – | –
Clc1ccc(C2=NN(c3ncc(Br)cn3)[C@@H](c3ccc(Cl)cc3)C2)cc1 | 78.3 | 31.4 | 38.6 | 69.4 | 54.5 | 69.2 | – | – | – | – | – | – | – | – | –
O=[N+]([O-])c1ccc([C@H]2CC(c3ccccc3)=NN2c2ncc(Br)cn2)cc1 | 75.6 | 32.1 | 42.2 | 79.2 | 54.5 | 64.7 | – | – | – | – | – | – | – | – | –
